From the RNAGym collection of RNA variant scans (doi:10.1126/science.aae0568)
Variants at the floor of the assay were thinned out.

B1: tRNA (parent)
chain: GUUCCGUUGGCGUAAUGGUAACGCGUCUCCCUCCUAAGGAGAAGACUGCGGGUUCGAGUCCCGUACGGAACG

Variants of: B1
Experiment: yeast fitness relative to wild type (ratio to wild type); higher = fitter; tRNA-Arg(CCU), competitive growth, 37 C, YPD
Method in brief: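 Variants of the tRNA-Arg(CCU) gene were chemically synthesised with a 3% per-site mutation rate across 69 sites and placed at the native genomic locus in Saccharomyces cerevisiae. Six parallel replicates of the pooled strains were competed in YPD at 37°C for 24 hours, and gene amplicons from the start and end populations were read by 100-nucleotide paired-end sequencing. Darwinian fitness relative to wild type was derived from changes in genotype frequencies. Genotypes required ≥ 100 starting reads, and estimates < 0.5 were set to 0.5.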

Variant	yeast fitness
GUUCCGUUGGCGUAAUGGUAACGCGUCUCCCUCCUUAGGAGAAGACUCGGGGUUCGAGUCCCGUACGGAACG	≤ 0.5
GUUCCGUUGGCGUAAUGGUAACGCGUCUCCCUCCUACGGAGAUGACUGCGGAUUCGAGUCCAGUAAGGAACG	≤ 0.5
GUUCCGUUGGCGUAAUGGUAACGCGUCUCCCUCCUUAGGAGAAGACUGCGGGUUCGAGUCCCAUACGGAACG	0.672
GUUCCGUUGGCGUAAUGGUAACGCGUCUCCCUCCUUAGGAGAAGACUGCGGGUUCCAGUCCCGUCCGGAACG	≤ 0.5
GUUCCGUUGGCGUAAUGGUAACGCGUCUCCCUCCUACGGGGAAGACUGCGGCUUCGAGCCCCGUUCGGAACG	≤ 0.5
GUUCCGUUGGCGUAAUGGUAACGCGUCUCCCUCCUACGGAGAAGACUGCGGGUUAGAGUGCCCUACGGAACG	≤ 0.5
GUUCCGUUGGCGUAAUGGUAACGCGUCUCCCUCCUACGGAGACGACUGCGGGUUCGAGUCCCGUAAGGAACG	≤ 0.5
GUUCCGUUGGCGUAAUGGUAACGCGUCUCCCUCCUUAGGAGAAGACGGCGGGUUCGAGUCCCGUACGGAGCG	≤ 0.5
GUUCCGUUGGCGUAAUGGUAACGCGUCUCCCUCCUACGGAGAAGACUGCGGGUUCGAGUCCCGUACGGACCG	0.968
GUUCCGUUGGCGUAAUGGUAACGCGUCUCCCUCCUACGGAGAAGACUGCGGGUUCGAGUCCCGUACGGAUCG	0.752
GUUCCGUUGGCGUAAUGGUAACGCGUCUCCCUCCUACGGAGAAGAGUGCGGGUUCGAGUCCCGUACGGAACG	0.947
GUUCCGUUGGCGUAAUGGUAACGCGUCUCCCUCCUACGGAGAAGACUGGGGGUUCGAGUCCCGUACGGACCG	≤ 0.5
GUUCCGUUGGCGUAAUGGUAACGCGUCUCCCUCCUACGGAGACGACUGCGGGUUCGAGACCCGUACGGGACG	≤ 0.5
GUUCCGUUGGCGUAAUGGUAACGCGUCUCCCUCCUACGGAGAAGAUUGCGGGCUCGAGUCCCGUACGGAACG	≤ 0.5
GUUCCGUUGGCGUAAUGGUAACGCGUCUCCCUCCUUAGGACAAGACUGCGGGUUCGAGUCCCGUACGGAACG	0.686
GUUCCGUUGGCGUAAUGGUAACGCGUCUCCCUCCUACGGAGAAGUCUGCGGGUUCGAGUCCCGUACCAAACG	≤ 0.5
GUUCCGUUGGCGUAAUGGUAACGCGUCUCCCUCCUACGGAGGAGACUGCGGGUUCGAGUCCCGUACGGAACG	0.777
GUUCCGUUGGCGUAAUGGUAACGCGUCUCCCUCCUACGGAGAAGACUGUGGGUUAGAGUACCGUACGGAACG	≤ 0.5
GUUCCGUUGGCGUAAUGGUAACGCGUCUCCCUCCUUAGGAGAAGACUGCGGGAUCGAGUCCCGUACGGAACG	0.728

Variant	yeast fitness
GUUCCGUUGGCGUAAUGGUAACGCGUCUCCCUCCUUAGGAGAAGACUGCGGGGUCGAGUCCCGUACGGAACG	0.544
GUUCCGUUGGCGUAAUGGUAACGCGUCUCCCUCCUACGGAGAAGAGUGCGGGUUCGAGUACCGUAUGGAACG	≤ 0.5
GUUCCGUUGGCGUAAUGGUAACGCGUCUCCCUCCUACGGAGAAGACUGCGGGUUCGAGUUCCGUACAGAACG	0.522
GUUCCGUUGGCGUAAUGGUAACGCGUCUCCCUCCUACGGAGAAGUCUGCGGCUUCGAGUCCCGUACGGAACG	≤ 0.5
GUUCCGUUGGCGUAAUGGUAACGCGUCUCCCUCCUACGGAGCAGACUGCGGGUUCGAGUCCCGUAAGGAACG	0.547
GUUCCGUUGGCGUAAUGGUAACGCGUCUCCCUCCUUAGAAGAAGGCUGCGGGUUCGAGUCCCUUACGGAACG	0.535
GUUCCGUUGGCGUAAUGGUAACGCGUCUCCCUCCUUAGGAGAAAACUGCGGGUUCGAGUCCCGUACGGAACG	0.578
GUUCCGUUGGCGUAAUGGUAACGCGUCUCCCUCCUUAGGAGAAGACUGCGGGUUCGAGCCCCGUACGGAACG	0.663
GUUCCGUUGGCGUAAUGGUAACGCGUCUCCCUCCUUAGGAGAAGACUGCGGGUUCCAGUCCCGUACGGAACG	0.563
GUUCCGUUGGCGUAAUGGUAACGCGUCUCCCUCCUUAGGAGAAGACUGCGGGUUCAAGUCCCGUACGGAACG	0.574
GUUCCGUUGGCGUAAUGGUAACGCGUCUCCCUCCUUAGGAGAAGACUGCGGGUUCGAGUCUCAUAUGGAACG	≤ 0.5
GUUCCGUUGGCGUAAUGGUAACGCGUCUCCCUCCUACGGAGAAGACUGCGGGUUCGAGUCCCGUGCGGAACG	0.94
GUUCCGUUGGCGUAAUGGUAACGCGUCUCCCUCCUUAGGAGAAGACUGCGGGUUCGACUUCCGUACGGAACG	≤ 0.5
GUUCCGUUGGCGUAAUGGUAACGCGUCUCCCUCCUACGGAGAUGACUGCGGGUUCGAGUCCCGUACGGUACG	0.738
GUUCCGUUGGCGUAAUGGUAACGCGUCUCCCUCCUACGGAGAAGACUGCGGGUUAGAGUCCCGUCCGGAACG	0.603
GUUCCGUUGGCGUAAUGGUAACGCGUCUCCCUCCUUAGGAGAAGACUGCGGCUUCGAGUCCCGUACGGAACG	0.53
GUUCCGUUGGCGUAAUGGUAACGCGUCUCCCUCCUACGGCGAAGACUGCGGGCUCGAGUCCCGUACGGAACG	0.526
GUUCCGUUGGCGUAAUGGUAACGCGUCUCCCUCCUUAGCAGAAGACUGCGGGUUCGAGUCCCGUACGGAACG	0.669
